A selection: hits, their analogues and other compounds. The true share with any hit is near 3.7%.
KCNQ1 block: human KCNQ1 channel inhibition; P51787; CHO-K1 KCNQ1, FluxOR thallium flux fluorescence; active compounds read high; B-score at 10 µM; actives 1.3% (n = 310,000);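 active = compounds whose thallium flux B-score, printed positive for inhibition, exceeds three library SD while starting fluorescence stays within three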;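 note: channel opened by potassium depolarization with thallium stimulus after 20 min compound exposure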
hERG rescue: hERG (human) protection from proarrhythmic block; Q12809; CHO-hERG, FluxOR thallium flux, dofetilide IC70 present; activation (rescue from dofetilide block), less the hit threshold, % at 10 µM; actives 0.51% (n = 310,000); AID 1511;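 active = activation above the mean of controls blocked by dofetilide plus 5 SD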;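 note: thallium influx through hERG after potassium depolarization seen as dye fluorescence rise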
Kir21 block: Kir2.1 (mouse) channel inhibition; P35561; HEK293-Kir2.1, FluxOR thallium flux fluorescence; active compounds read low; B-score at 10 µM; actives 0.85% (n = 310,000); AID 1672;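 active = fluorescence ratio B-score at or below minus 3 SD of library scores, with starting-brightness B-score within 2 SD, cut at about -4.2 in these data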;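 note: channel flux triggered by added potassium and thallium sulfate stimulus; B-score of peak minus minimum fluorescence over baseline after thallium stimulus; more negative B-score means stronger Kir2.1 block with less thallium influx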
KCNK9 block: inhibitors of human KCNK9 two-pore domain potassium channel. Q9NPC2. HEK293 KCNK9, FluxOR thallium flux fluorescence; active compounds read low. B-score at 10 µM. actives 1.2% (n = 310,000). AID 488922;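 active = ratio B-score over 3 SD below the library mean, with starting fluorescence within 5 SD of its mean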;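 note: negative B-score means less thallium flux so channel inhibition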
Target sequence (Q9NPC2 whole entry, looked up, the tested form may be a part): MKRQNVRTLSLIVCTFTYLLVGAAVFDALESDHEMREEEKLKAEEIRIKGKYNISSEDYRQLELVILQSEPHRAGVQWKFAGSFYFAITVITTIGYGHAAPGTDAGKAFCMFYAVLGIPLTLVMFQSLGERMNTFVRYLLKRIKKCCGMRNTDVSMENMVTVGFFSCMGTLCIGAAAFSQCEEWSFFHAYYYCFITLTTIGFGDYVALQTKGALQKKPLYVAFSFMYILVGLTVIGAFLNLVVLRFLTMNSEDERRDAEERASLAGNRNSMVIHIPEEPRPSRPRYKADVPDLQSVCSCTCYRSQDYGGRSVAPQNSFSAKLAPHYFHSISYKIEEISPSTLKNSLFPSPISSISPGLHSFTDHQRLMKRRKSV
KCNQ1 pot: human KCNQ1 channel potentiation or activation; P51787; CHO-K1 KCNQ1, thallium flux FluxOR fluorescence; active compounds read high; B-score at 10 µM; actives 0.35% (n = 310,000); AID 2648;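 active = fluorescence ratio B-score, a plate-corrected score, at least three library SD, with initial intensity B-score within 5 SD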
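Test system: CHO-K1 cells stably expressing KCNQ1 / Medium: assay buffer / Also added: depolarizing K+/Tl+ stimulus, K2SO4 and Tl2SO4 each 12.5 mM in 5x stock / Incubation: 90 min dye loading and 20 min compound exposure, both at room temperature / Signal: thallium influx via FluxOR fluorescence, kinetic imaging / Evaluation: B score of baseline-normalized fluorescence ratio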
KCNK3 inh: human KCNK3 channel inhibition, primary screen; CHO-KCNK3 thallium flux, FluxOR fluorescence; active compounds read low; B-score at 10 µM; actives 0.84% (n = 340,000); AID 602410;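 active = B-score under library mean minus 4 SD, starting fluorescence ratio at most library mean plus 5 SD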;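 note: more negative B-score means stronger inhibition of thallium flux through KCNK3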
KCNK9 block conf: human KCNK9 inhibitor confirmation; shares compounds with KCNK9 block; HEK293 KCNK9 cells, FluxOR thallium flux fluorescence; inhibition, % at 10 µM; actives 43% (n = 4,900);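 active = thallium signal inhibited by more than 5 SD of the compound-free buffer control wells, on both duplicate plates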;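 note: 0% = assay buffer control wells without compound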
Kir2-1 spec: mouse Kir2.1 off-target activity of KCNK9 modulators; shares compounds with KCNK9 block; AID 492993; inhibition, % at 10 µM; Kir2.1 cells, FluxOR thallium flux fluorescence; actives 4% (n = 4,900);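 active = thallium signal drop more than 5 SD beyond the mean of the no-compound control wells, seen in both duplicate plates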;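 note: signal is fluorescence rise after thallium addition divided by baseline fluorescence; plate controls were assay buffer only for no effect and full block by chlorpromazine control for full effect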
KCNK9 uninduced: non-induced cell nonspecific activity of KCNK9 modulators; shares compounds with KCNK9 block; non-induced KCNK9-HEK293, FluxOR thallium flux; inhibition, % at 10 µM; actives 40% (n = 4,900); AID 492997;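 active = thallium signal drop beyond 5 SD of the untreated control mean, on both duplicate plates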;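 note: plate controls were buffer only IC0 wells for no effect and SID17386958 at its maximal inhibitory level for full effect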
* = called active by the depositor.

Screening Cc1ccc(N=Cc2nc(-c3ccc(C)cc3)oc2O)cc1 returned KCNQ1 block inactive, hERG rescue -17, Kir21 block 0.92, KCNK9 block inactive, KCNQ1 pot inactive and KCNK3 inh inactive.
For CCCc1cc(-c2nc(-c3ccc(Br)cc3)cs2)ccn1 the results were KCNQ1 block inactive, hERG rescue -6, Kir21 block -0.06, KCNK9 block -10*, KCNQ1 pot inactive, KCNK3 inh inactive, KCNK9 block conf inactive, Kir2-1 spec inactive and KCNK9 uninduced 26%*.
Screening COc1cccc(/C=N/NC(=O)c2nc(-c3ccccc3)cc(-c3ccccc3)n2)c1 returned KCNQ1 block inactive, hERG rescue -20, Kir21 block -0.2, KCNK9 block -8.5*, KCNQ1 pot inactive, KCNK3 inh inactive, KCNK9 block conf 34%*, Kir2-1 spec inactive and KCNK9 uninduced inactive.
Screening CCOc1cc(C(=O)N2CCN(C/C=C/c3ccccc3)CC2)cc(OCC)c1OCC returned KCNQ1 block inactive, hERG rescue -4, Kir21 block -1.5, KCNK9 block inactive, KCNQ1 pot inactive, KCNK3 inh inactive, KCNK9 block conf inactive, Kir2-1 spec inactive and KCNK9 uninduced inactive.
For COc1ccc(CSCC(=O)Nc2ccc(S(=O)(=O)N3CCCCCC3)cc2)cc1 the results were KCNQ1 block inactive, hERG rescue -3, Kir21 block -2.5, KCNK9 block inactive, KCNQ1 pot inactive, KCNK3 inh inactive, KCNK9 block conf inactive, Kir2-1 spec inactive and KCNK9 uninduced inactive.
Cc1nn2c(N3CCCC3)cc(C(C)C)nc2c1-c1ccccc1 was read as KCNQ1 block inactive, hERG rescue -12, Kir21 block -0.33, KCNK9 block -8.3*, KCNQ1 pot inactive, KCNK3 inh inactive, KCNK9 block conf 58%*, Kir2-1 spec inactive and KCNK9 uninduced 45%*.
CCOC(=O)C(=CNc1ccc(N2CCCCC2)c(S(=O)(=O)Nc2ccccc2OC)c1)C(=O)OCC was read as KCNK3 inh inactive.
Cc1ccc(-c2cc(C(=O)Nc3cc(C)on3)c3ccccc3n2)cc1 was read as KCNQ1 block inactive, hERG rescue 0, Kir21 block 0.31, KCNK9 block inactive, KCNQ1 pot inactive and KCNK3 inh inactive.
Screening COc1cc(CN2CCN(Cc3ccccc3C(F)(F)F)CC2)cc(OC)c1OC returned KCNQ1 block inactive, hERG rescue -7, Kir21 block 0.04, KCNK9 block inactive, KCNQ1 pot inactive, KCNK3 inh inactive, KCNK9 block conf inactive, Kir2-1 spec inactive and KCNK9 uninduced inactive.
`Fc1cccc(Cl)c1Cc1noc(/C=C/c2ccccc2)n1` gave KCNQ1 block inactive, hERG rescue 1, Kir21 block 0.08, KCNK9 block inactive, KCNQ1 pot inactive, KCNK3 inh inactive, KCNK9 block conf inactive, Kir2-1 spec inactive and KCNK9 uninduced inactive.
Cc1cccc(OCCNC(=O)c2cccc(Oc3ccc(C(F)(F)F)cc3[N+](=O)[O-])c2)c1 was read as KCNQ1 block inactive, hERG rescue -9, Kir21 block 0.3, KCNK9 block inactive, KCNQ1 pot inactive, KCNK3 inh inactive, KCNK9 block conf inactive, Kir2-1 spec inactive and KCNK9 uninduced inactive.
`Cc1ccccc1NC1=C(C(=O)c2ccccc2)N(C)S(=O)(=O)c2ccccc21` gave KCNQ1 block inactive, hERG rescue -11, Kir21 block 0.34, KCNK9 block -12*, KCNQ1 pot inactive, KCNK3 inh -9*, KCNK9 block conf 32%*, Kir2-1 spec inactive and KCNK9 uninduced 38%*.
Cc1cc(C(=O)N/N=C/c2cc(N=Nc3ccccc3)ccc2O)n[nH]1 was read as KCNQ1 block inactive, hERG rescue -13, Kir21 block -0.02, KCNK9 block inactive, KCNQ1 pot inactive and KCNK3 inh inactive.
For CC(NC(=O)/C(C#N)=C/c1cn(-c2ccccc2)nc1-c1ccc(F)cc1)c1ccccc1 (stereo unspecified) the results were KCNQ1 block inactive, hERG rescue -6, Kir21 block -0.31, KCNK9 block inactive, KCNQ1 pot inactive, KCNK3 inh inactive, KCNK9 block conf inactive, Kir2-1 spec inactive and KCNK9 uninduced inactive.
Screening CC(C)CN1CCC(=O)N(CCOc2ccccc2)CC1 returned KCNQ1 block inactive, hERG rescue -5, Kir21 block -0.15, KCNK9 block inactive, KCNQ1 pot inactive and KCNK3 inh inactive.
`O=C(Nc1cccc(-c2cn3ccsc3n2)c1)c1ccccc1` gave KCNQ1 block inactive, hERG rescue -7, Kir21 block 0.5, KCNK9 block -9.7*, KCNQ1 pot inactive, KCNK3 inh inactive, KCNK9 block conf 33%*, Kir2-1 spec inactive and KCNK9 uninduced inactive.
Screening CN1N=C(c2ccc(Cl)cc2)CC(c2ccc(Cl)cc2)C1=O (stereo unspecified) returned KCNQ1 block inactive, hERG rescue -7, Kir21 block 1.5, KCNK9 block -11*, KCNQ1 pot inactive, KCNK3 inh inactive, KCNK9 block conf 38%*, Kir2-1 spec inactive and KCNK9 uninduced 40%*.
For O=[N+]([O-])c1cc(S(=O)(=O)N2CCCCC2)ccc1NCCCN1CCOCC1 the results were KCNQ1 block inactive, hERG rescue -6, Kir21 block -0.51, KCNK9 block inactive, KCNQ1 pot inactive and KCNK3 inh inactive.
For CC(=O)N(C)c1ccc(NC(=O)C(Sc2ccccc2)c2ccccc2)cc1 (stereo unspecified) the results were KCNQ1 block inactive, hERG rescue -10, Kir21 block -1.2, KCNK9 block inactive, KCNQ1 pot inactive and KCNK3 inh inactive.
Cc1ccc(SCCN2CCN(CC(C)C)CCC2=O)cc1 was read as KCNQ1 block inactive, hERG rescue -8, Kir21 block 0.04, KCNK9 block inactive, KCNQ1 pot inactive, KCNK3 inh inactive, KCNK9 block conf inactive, Kir2-1 spec inactive and KCNK9 uninduced inactive.
`O=C(O)C(c1ccccc1)N1C(=O)/C(=C\c2ccc(-c3ccccc3Cl)o2)SC1=S` (stereo unspecified) gave KCNQ1 block inactive, hERG rescue -12, Kir21 block 3.8, KCNK9 block inactive, KCNQ1 pot inactive, KCNK3 inh inactive, KCNK9 block conf inactive, Kir2-1 spec inactive and KCNK9 uninduced inactive.
`Cc1nc(Cl)c(C(=O)NCc2ccccc2)c(C)c1[N+](=O)[O-]` gave KCNQ1 block inactive, hERG rescue -4, Kir21 block 0.11, KCNK9 block inactive, KCNQ1 pot inactive and KCNK3 inh inactive.

Bioassay records (PubChem)
